Assays:
[1] = system: murine AML cells expressing Myc cDNA; experiment: Ectopic Myc cDNA expression rescue in murine AML cells; type: cell-based; conditions: murine AML cells transduced with Myc cDNA MSCV retrovirus
[2] = system: SW-480 cells; experiment: Colony formation of adherent cancer cells; type: cell-based, human; conditions: dose-dependent; after 5 days of treatment
[3] = system: Hexim1 mRNA; experiment: RT-qPCR of Hexim1 in murine AML cells; type: cell-based; conditions: 6 h treatment
[4] = system: MYC; experiment: Western blot of MYC protein in murine AML cells; type: cell-based; conditions: murine MLL-AF9, Nras^G12D AML cells, 6 h, RVX-208 1 μM, OTX-015 1 μM, candidates 10 μM
In short: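 Whole-cell lysates were prepared after the 6 h treatment and probed for MYC by western blot. DMSO-treated cells were the vehicle control.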

[5] = system: c-Kit surface expression; experiment: Flow cytometric analysis of c-Kit in murine AML cells; type: cell-based; conditions: 48 h, flow cytometry
[6] = system: human leukemia cell lines; experiment: Proliferation assay of human leukemia cell lines; type: cell-based; conditions: 48 h, normalized to DMSO-treated cells
In short: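 Human leukemia cell lines were grown with test compound. Proliferation rate was normalised to DMSO-treated cells; n = 3, mean ± SEM.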

[7] = system: human AML cells; experiment: Methylcellulose-based colony formation of human AML cells; type: cell-based; conditions: semi-solid methylcellulose (Figure 3E)
[8] = system: MLL-AF9;Nras^G12D AML cells; experiment: Propidium iodide staining of murine AML cells; type: cell-based; conditions: 48 h (Figure 3D)
[9] = system: PDA organoids; experiment: PDA organoid growth; type: cell-based, mouse; conditions: 24, 48, and 72 h, light microscopy; CellTiter Glo-3D
In short: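 PDA organoids were treated with test compound or DMSO and imaged by light microscopy at 24, 48 and 72 h. Growth was quantified with CellTiter-Glo 3D. Data are shown as mean ± SEM, and p-values came from Student's t test.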

[10] = system: AsPC-1 cells; experiment: Colony formation of adherent cancer cells; type: cell-based, human; conditions: dose-dependent; after 5 days of treatment
[11] = system: BRD4 occupancy at e1-e5 Myc enhancers; experiment: BRD4 ChIP-qPCR at Myc enhancers in murine AML cells; type: cell-based
[12] = system: murine AML cells (MLL-AF9; Nras^G12D); experiment: RNA-seq and GSEA in murine AML cells; type: cell-based; conditions: RNA-seq; for mRNA levels of JQ1-rapid target genes (n = 50): relative to DMSO
[13] = system: RNA polymerase II chromatin occupancy; experiment: RNA Pol II ChIP-seq in murine AML cells; type: cell-based; conditions: BRD4-occupied sites
[14] = system: BRD4 chromatin occupancy; experiment: BRD4 ChIP-seq in murine AML cells; type: cell-based; conditions: regions enriched with H3K27ac
[15] = system: BD2 vs BD1 of BET proteins; conditions: approximately; cited from earlier work

Question: Which results are given for `Cc1sc2c(c1C)C(c1ccc(Cl)cc1)=N[C@@H](CC(=O)Nc1ccc(O)cc1)c1nnc(C)n1-2` [OTX-015, birabresib]?
Answer: effect of ectopic Myc expression on drug sensitivity [1]: ectopic Myc expression conferred resistance; clonogenic growth of SW-480 cells [2]: markedly inhibit clonogenic growth; increase of Hexim1 mRNA expression [3]: > 20 fold; MYC protein expression [4]: downregulated MYC protein levels; c-Kit surface expression [5]: downregulated c-Kit; anti-proliferative activity in K562, NOMO-1, JURKAT, and HL-60 [6]: minimal sensitivity; anti-proliferative activity in MV4-11, KASUMI-1, MOLM-13, and THP-1 [6]: broad growth-suppressive effect; ability to form colonies on methylcellulose [7]: substantially suppressed; proliferation of leukemia cells [8]: inhibited the proliferation of leukemia cells; PDA organoid growth [9]: attenuated PDA organoid growth; clonogenic growth of AsPC-1 cells [10]: markedly inhibit clonogenic growth; BRD4 occupancy at e1-e5 Myc enhancers [11]: impaired the occupancy of BRD4 at the e1-e5 Myc enhancers; LSC signature genes (GSEA) [12]: significantly suppressed the LSC signature genes; mRNA levels of JQ1-rapid target genes (n = 50) [12]: strongly downregulated all JQ1-rapid targets; expression of genes close to the BBC1115-sensitive 330 regions (GSEA) ([12]; vs DMSO): significantly downregulated

Question: For `COc1cc(OC)c2c(=O)[nH]c(-c3cc(C)c(OCCO)c(C)c3)nc2c1` [RVX-208, apabetalone], which MYC protein expression [4] is on record?
Answer: Its MYC protein expression is “only modestly affected MYC protein expression”.

Question: What about the “RNA Pol II chromatin binding (ChIP-seq)” value [13] of the same compound?
Answer: Its value is “negligible”.

Question: What about the “BRD4 chromatin occupancy (ChIP-seq)” value [14] of the same compound?
Answer: The value was “negligible”.

Question: What about the PDA organoid growth [9] of the same compound?
Answer: Its PDA organoid growth is “but not RVX-208, attenuated PDA organoid growth”.

Question: And the “BRD4 occupancy at e1-e5 Myc enhancers” value [11]?
Answer: Its value is “negligible effect on the BRD4 occupancy at e1-e5”.

Question: And the “LSC signature genes (GSEA)” value [12]?
Answer: The value was “insignificant”.

Question: What about the “mRNA levels of JQ1-rapid target genes (n = 50)” value [12] of the same compound?
Answer: Its value is “downregulated some but not all JQ1-rapid targets”.

Question: And the “stronger binding affinity toward BD2 than BD1” value [15]?
Answer: The value was 10- to 100 fold.
